Active and inactive are the calls of the source. The rule behind the calls is not given here.
Tests used:
[1] = tested on: Novosphingobium capsulatum; assay: Antibacterial activity against Sphingomonas capsulata ATCC 14666 infected in C57BL/6 mouse assessed as reduction in lung bacterial load at 100 ug/kg, ip administered 2 hrs post infection measured 24 hrs post infection; format: functional, organism-based
[2] = tested on: Novosphingobium capsulatum; assay: Antibacterial activity against Sphingomonas capsulata ATCC 14666 infected in C57BL/6 mouse assessed as reduction in lung bacterial load at 50 ug/kg, ip administered 2 hrs post infection measured 24 hrs post infection; format: functional, organism-based
[3] = tested on: Japanese encephalitis virus; assay: Antiviral activity against Japanese encephalitis virus RP-9 infected in C57BL/6 mouse assessed as mouse survival rate at 1 ug, ip administered one day before and 1 day after viral infection measured after 25 days post infection relative to solvent treated control; format: functional
[4] = tested on: Japanese encephalitis virus; assay: Antiviral activity against Japanese encephalitis virus RP-9 infected in C57BL/6 mouse assessed as mouse survival rate at 1 ug, ip administered one day before viral infection measured after 25 days post infection relative to solvent treated control; format: functional
[5] = tested on: Staphylococcus aureus; assay: Antibacterial activity against luminescent Staphylococcus aureus Xen29 infected in BALB/c mouse deep thigh wound infection model assessed as reduction in bacterial load at 150 ug/kg, ip administered 3 hrs post infection by iVIS in-vivo imaging system; format: functional, organism-based
Procedure, shortened: (§1)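 Female BALB/c mice were infected in the left posterior thigh muscle with 3 × 10^8 CFU luminescent S. aureus Xen29 in 200 μl PBS. Glycolipid at 150 μg/kg or vehicle was given i.p. at 3 h, 0 h or 6 h post-infection. Live mice were imaged at 48 h, and RLU per mouse was compared by one-way ANOVA with Tukey posttest.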

[6] = tested on: Staphylococcus aureus; assay: Antibacterial activity against luminescent Staphylococcus aureus Xen29 infected in BALB/c mouse deep thigh wound infection model assessed as reduction in bacterial load at 150 ug/kg, ip administered 6 hr post infection after infection measured 48 hrs post infection by iVIS in-vivo imaging system; format: functional, organism-based; procedure, shortened: as §1
[7] = tested on: Japanese encephalitis virus; assay: Antiviral activity against Japanese encephalitis virus RP-9 infected in C57BL/6 mouse assessed as mouse survival rate at 1 ug, ip administered simultaneously with viral infection measured after 25 days post infection relative to solvent treated control; format: functional
[8] = tested on: Japanese encephalitis virus; assay: (§2) Antiviral activity against Japanese encephalitis virus RP-9 infected in Ig-mu chain-knockout immunodeficient C57BL/6 mouse assessed as mouse survival rate at 1 ug, ip administered one day before and 1 day after viral infection measured after 25 days post infection relative to solvent treated control; format: functional, organism-based
[9] = tested on: Staphylococcus aureus; assay: Antibacterial activity against luminescent Staphylococcus aureus Xen29 infected in BALB/c mouse deep thigh wound infection model assessed as reduction in bacterial load at 150 ug/kg, ip administered immediately after infection measured 48 hrs post infection by iVIS in-vivo imaging system; format: functional, organism-based; procedure, shortened: as §1
[10] = tested on: Japanese encephalitis virus; assay: Antiviral activity against Japanese encephalitis virus RP-9 infected in Stat-1-knockout immunodeficient C57BL/6 mouse assessed as mouse survival rate at 1 ug, ip administered one day before and 1 day after viral infection measured after 25 days post infection relative to solvent treated control; format: functional
[11] = tested on: Japanese encephalitis virus; assay: Antiviral activity against Japanese encephalitis virus RP-9 infected in C57BL/6 mouse assessed as mouse survival rate at 1 ug, ip administered one day after viral infection measured after 25 days post infection relative to solvent treated control; format: functional
[12] = tested on: Japanese encephalitis virus; assay: as §2, with “CD8-alpha” for “Ig-mu”; format: functional

Compound | inhibition [1] | inhibition [2] | Survival [3] | inhibition [5] | also measured
CCCCCCCCCCCCCCCCCCCCCCCCCC(=O)N[C@@H](CO[C@H]1O[C@H](C(=O)O)[C@H](O)[C@H](O)[C@H]1O)[C@H](O)[C@H](O)CCCCCCCCCCCCCC | Active | – | – | – | –
CCCCCCCCCCCCCC[C@@H](O)[C@@H](O)[C@H](CO[C@H]1O[C@H](CO)[C@H](O)[C@H](O)[C@H]1O)NC(=O)CCCCCCCCCCc1ccccc1 | Active | – | – | – | –
CCCCCCCCCCCCCCC[C@@H](O)[C@H](CO[C@H]1O[C@H](C(=O)O)[C@H](O)[C@H](O)[C@H]1O)NC(=O)CCCCCCCCCCCCC | inactive | – | – | – | –
CCCCCCCCCCCCCC[C@@H](O)[C@@H](O)[C@H](CO[C@H]1O[C@H](CO)[C@H](O)[C@H](O)[C@H]1O)NC(=O)CCCCCCCc1ccccc1 | Active | – | – | – | –
CCCCCCCCCCCCCC[C@@H](O)[C@@H](O)[C@H](CO[C@H]1O[C@H](CO)[C@H](O)[C@H](O)[C@H]1O)NC(=O)CCCCCCCc1ccc(F)cc1 | – | Active | 57% | – | –
CCCCCCCCCCCCCC[C@@H](O)[C@@H](O)[C@H](CO[C@H]1O[C@H](C(=O)O)[C@H](O)[C@H](O)[C@H]1O)NC(=O)CCCCCCCCCCc1ccc(Oc2ccc(F)cc2)cc1 | – | Active | 64% | Active | Survival [4]: 80%; inhibition [6]: inactive; Survival [7]: 40%; Survival [8]: inactive; inhibition [9]: Active; Survival [10]: 23%; Survival [11]: 20%
CCCCCCCCCCCCCC[C@@H](O)[C@@H](O)[C@H](CO[C@H]1O[C@H](C(=O)O)[C@H](O)[C@H](O)[C@H]1O)NC(=O)CCCCCCCCCCc1ccc(F)cc1 | – | Active | 71% | Active | Survival [4]: 60%; Survival [7]: 60%; Survival [12]: 22%; Survival [8]: inactive; Survival [10]: 0%; Survival [11]: 25%
CCCCCCCCCCCCCCCCCCCCCCCCCC(=O)N[C@@H](CO[C@H]1O[C@H](CO)[C@H](O)[C@H](O)[C@H]1O)[C@H](O)[C@H](O)CCCCCCCCCCCCCC [RGI-7000] | Active | – | 57% | Active | –
CCCCCCCCCCCCCCCCCCCCCCCCCC(=O)N[C@@H](CO[C@H]1O[C@H](CO)[C@H](O)[C@H](OS(=O)(=O)O)[C@H]1O)[C@H](O)[C@H](O)CCCCCCCCCCCCCC | inactive | – | – | – | –
CCCCCCCCCCCCCCCCCCCCCCCC(=O)N[C@@H](CO[C@H]1O[C@H](CO)[C@H](O)[C@H](O)[C@H]1O)[C@H](O)[C@H](O)CCCCC | inactive | – | – | – | –

Reference: ChEMBL document CHEMBL1671729, “In vivo protection provided by a synthetic new alpha-galactosyl ceramide analog against bacterial and viral infections in murine models” (2010)
